MrgX1 allo act: allosterically activates human MrgX1 receptor signaling. Q96LB2. MrgX1-HEK293, Fluo-4 calcium flux, FDSS; hits give high values. B-score at 10 µM. 310,000 compounds, 0.63% hits. AID 588675;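 active means plate-corrected calcium response at least 3 library SD above typical, normal starting fluorescence, not activating the receptor alone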;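 further: compound read alongside a low EC10 to EC30 dose of BAM8-22 agonist; peak minus trough fluorescence over baseline measured at the second addition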
RGS4 act: potentiators or activators of RGS4. B-score at 10 µM. 310,000 compounds, 0.92% hits. AID 463111. HEK293 M3R/inducible RGS4, carbachol calcium flux Fluo4; hits give low values;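 active means B-score of the integrated calcium signal more than 4 SD below the library mean, with starting fluorescence not abnormally high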;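 further: negative B-score means reduced calcium response which marks RGS4 activation or potentiation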
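test system = M3R-expressing HEK293 line, RGS4 induced by doxycycline | probe or stimulus = carbachol at ECmax as muscarinic agonist stimulus | timing = dye loading 30 min 37 °C, buffer rest 30 min RT | signal = calcium dye Fluo4 fluorescence | evaluation = B score from integrated fluorescence ratio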
PHOSPHO1 inh: PHOSPHO1 (human) inhibition. Q8TCT1. recombinant PHOSPHO1, absorbance phosphatase assay. inhibition, % at 13.3 µM. 290,000 compounds, 1.1% hits. AID 1565; in the data active means inhibition above about 60%
Target sequence (Q8TCT1 whole entry, looked up): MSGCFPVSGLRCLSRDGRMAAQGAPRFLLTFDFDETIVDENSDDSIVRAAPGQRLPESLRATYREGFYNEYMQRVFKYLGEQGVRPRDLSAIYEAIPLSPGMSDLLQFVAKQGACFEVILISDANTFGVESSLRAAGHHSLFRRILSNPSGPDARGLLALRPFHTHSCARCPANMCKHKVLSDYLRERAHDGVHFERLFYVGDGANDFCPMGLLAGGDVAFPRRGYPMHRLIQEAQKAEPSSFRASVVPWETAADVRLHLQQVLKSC
MrgX1 antagonist: human MrgX1 receptor antagonism, primary screen. MRGX1-HEK293 calcium flux, Fluo-4, BAM8-22 antagonism; hits give low values. 310,000 compounds, 1.3% hits. B-score at 10 µM. Q96LB2;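 active means calcium-response B-score plate-corrected more than 3 library SD below zero, starting fluorescence within 5 deviations, no agonist response on first addition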;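 further: peak minus trough fluorescence over baseline after final BAM8-22 challenge near maximal dose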
MrgX1 agonist: agonists of human MrgX1 receptor | MrgX1-HEK293 cells, Fluo-4 calcium fluorescence, agonist mode; hits give high values | B-score at 10 µM | 310,000 compounds, 0.44% hits | AID 588627;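 active means calcium response B-score plate-corrected fluorescence ratio at least 3 library SD, with starting fluorescence B-score inside 5 SD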
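Test system: HEK293 cells stably expressing human MrgX1 receptor; Input: fifteen thousand cells per well; Dosing: compound delivered in addition one of three; Schedule: overnight seeding, then 1 h dark dye loading; Technique: Fluo-4 NW calcium fluorescence; Measure: B-scored fluorescence response ratio; Controls: positive and negative controls per plate.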
RGS4 block: human RGS4 inhibition; 310,000 compounds, 0.45% hits; HEK293 M3R/RGS4 inducible, Fluo-4 calcium flux; hits give high values; triggered by carbachol at its EC20; AID 463165; P49798; B-score at 10 µM;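 active means B-score, a plate-corrected calcium signal, over three deviations above library mean, with baseline fluorescence within five deviations of library mean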;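 further: RGS4 expression induced by doxycycline in cells with stable M3 receptor; B-score is computed from the integrated fluorescence ratio over baseline after carbachol; higher B-score means a larger calcium signal and so more RGS4 inhibition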
Target sequence (P49798 whole entry, looked up): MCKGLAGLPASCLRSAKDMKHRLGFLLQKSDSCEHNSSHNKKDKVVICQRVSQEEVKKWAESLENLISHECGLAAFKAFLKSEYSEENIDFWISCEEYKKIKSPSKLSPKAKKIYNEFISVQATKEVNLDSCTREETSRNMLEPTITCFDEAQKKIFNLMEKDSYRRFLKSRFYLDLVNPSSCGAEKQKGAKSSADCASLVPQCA
* hit, by the source's call; i = inactive; x = no result given. Hits are enriched below; roughly 4.5% of the tested compounds scored in any of these assays.

SMILES	MrgX1 allo act	RGS4 act	PHOSPHO1 inh	MrgX1 antagonist	MrgX1 agonist	RGS4 block
CCOC(=O)C1=NN(C(=O)c2ccc(OC)cc2)C(O)(c2ccc(Cl)cc2)C1 (stereo not drawn)	i	i	-12.2	i	48.4*	i
Cc1ccc(S(=O)(=O)N2CCC(=O)N(C(COCc3cccc(C(F)(F)F)c3)Cc3ccccc3)CC2)cc1 (stereo not drawn)	i	i	1.3	-4.52*	i	i
COc1ccc(C(=O)NCCS(=O)(=O)NCc2ccc(C)cc2)cc1	i	i	x	i	i	i
O=C(CSc1ccccn1)Nc1nonc1[N+](=O)[O-]	i	i	20.7	i	37.9*	i
CC1CCc2c(nc3nc[nH]n3c2=O)C1 (stereo not drawn)	i	i	0.5	i	i	i
CCCCc1ccc(NC2=NCC(=O)N2CCc2ccccc2)cc1	i	i	28.1	i	i	i
NC(=O)Cn1nc([N+](=O)[O-])nc1Oc1ccccc1C(=O)N1CCOCC1	i	i	39.8	-4.57*	i	i
COc1ccc(O)c(C(=O)c2cc(C#N)c(=O)n(CC3CCCO3)c2)c1 (stereo not drawn)	i	i	64.4*	i	i	i
Nc1nonc1-c1nc2ccccc2n1CC(=O)N/N=C/c1ccc(-c2cccc(C(=O)O)c2)o1	x	i	-1.3	x	x	i
CC1=NOC(=O)/C1=C\c1ccc(-c2cccc(Cl)c2)o1	i	-8.95*	0.1	i	i	i
Oc1ccc(Cl)cc1/C=C/c1ccc2cccc(O)c2n1	x	i	30.5	x	x	i
COc1ccc(CCNC(=O)c2ccc(CN3CCC(Cc4ccccc4)CC3)cc2)cc1OC	i	i	-0.5	-5.22*	i	i
CCOC(=O)c1ccc2c(c1)n(CCO)c(C)[n+]2CC	i	i	89.5*	i	i	i
CCN1/C(=C/c2sc(-c3ccccc3C)c[n+]2C)Sc2ccccc21	x	-7.42*	-17.1	x	x	i
Cc1cccc(N(CC(=O)Nc2cccnc2)S(C)(=O)=O)c1	i	i	52.9	i	i	i
O=c1[nH]ncn1-c1ccccc1	i	i	56.8	i	i	i
Cc1occc1C(=O)N/N=C/c1ccccc1[N+](=O)[O-]	i	i	-3.1	i	i	i
CC1=C(C(=O)c2ccccc2)C(c2ccc(O)cc2)NC(=S)N1 (stereo not drawn)	i	i	-1.2	i	i	i
CSc1ccc(CCNC(=O)c2ccc(CS(=O)Cc3ccccc3Cl)o2)cc1 (stereo not drawn)	i	i	31.5	-5.97*	i	i
CC(=O)N1N=C(c2cccc(NS(=O)(=O)c3ccc(C)cc3)c2)CC1c1ccco1 (stereo not drawn)	i	i	22.2	i	i	i
CC1CCCN(C(=O)COC(=O)c2ccc3[nH]c4c(c3c2)CCCC4)C1 (stereo not drawn)	i	i	x	i	i	i
CCCN(c1ccccc1C(=O)O)S(=O)(=O)c1ccc2c(c1)n(C)c(=O)n2C	i	i	x	i	i	i
O=C(CCNc1cccc(F)c1)c1cccc([N+](=O)[O-])c1	9.07*	i	55.7	i	i	i
O=C(/C=C/c1ccco1)c1cccnc1	i	i	27.0	i	i	i
COc1ccc(NS(=O)(=O)c2ccc(O)c(NC(=O)c3ccc(S(=O)(=O)N4CCCC4)cc3)c2)cc1	i	i	20.3	i	i	i
SMILES	MrgX1 allo act	RGS4 act	PHOSPHO1 inh	MrgX1 antagonist	MrgX1 agonist	RGS4 block
COc1ccc(NC(=O)CN(C)C(=O)c2cnc(Cl)c(Cl)c2)cc1	i	i	9.6	i	i	i
O=C(NCCNC(=O)c1cnccn1)c1cccc(Cl)c1	i	i	27.5	i	i	i
Cc1ccccc1CS(=O)(=O)Cc1ccc(C(=O)NC2CCCCC2)o1	i	i	29.8	i	i	i
O=C(c1ccccc1Cl)N(Cc1ccc(Br)cc1)N1C(=O)CCCC1=O	i	i	-15.7	i	i	i
O=C(CSc1nnc(Nc2ccccc2F)s1)NCc1ccco1	x	x	87.0*	x	x	x
CCOC(=O)C1=C(C)N=c2s/c(=C/c3ccc(OCC(=O)O)c(OC)c3)c(=O)n2C1c1ccc(Cl)cc1 (stereo not drawn)	i	i	x	i	i	i
CCOC(=O)NN1C(=O)c2ccccc2NC1c1ccccc1 (stereo not drawn)	i	i	-21.6	-4.55*	i	i
CC[C@@]1(c2ccccc2)C(=O)N(C(=O)OC)N1C(=O)OC	i	i	20.2	-8.65*	i	i
O=C(NN1C(=O)C2C(c3ccccc3)C=CC(c3ccccc3)C2C1=O)c1ccccc1 (stereo not drawn)	i	i	-23.9	i	i	i
CCOc1ccc(CCNC(=O)c2ccc3c(=O)[nH]c4c(C(=O)NC(C)C)sc(=S)n4c3c2)cc1	i	i	36.8	-9.2*	i	i
N#Cc1c(/N=C/c2ccco2)sc2c1CCC2	i	i	-18.5	i	i	i
O=C(CCN1C(=O)/C(=C\c2ccccc2)SC1=S)Nc1ccc(C(=O)O)cc1	14*	i	47.4	i	i	i
CN(C)S(=O)(=O)n1cc(/C=C(\NC(=O)c2ccccc2Cl)C(=O)NCCN2CCOCC2)c2ccccc21	i	i	64.9*	i	i	i
Cc1nn(C(C)C(=O)NNC(=S)Nc2ccc(Cl)cc2)c(C)c1[N+](=O)[O-] (stereo not drawn)	i	i	94.5*	i	i	i
O=C(COC(=O)C1CCN(c2ccc(C(F)(F)F)cn2)CC1)c1ccc(F)cc1	i	i	x	i	i	i
CCOc1ccc2nc3sc(C(=O)N4CCN(C)CC4)c(N)c3cc2c1	i	i	-16.3	i	i	i
O=C(c1cc(-c2cccc(O)c2)on1)N1CCCC1	i	i	23.9	i	i	i
O=C(C1CCCO1)N1CCN(Cc2c(O)ccc3ccccc23)CC1 (stereo not drawn)	i	i	104.3*	i	i	i
COc1ccc(/C=C/C(=O)N(Cc2cccs2)C2CCS(=O)(=O)C2)cc1 (stereo not drawn)	i	-7.45*	26.8	i	i	i
Cc1ccccc1N/C=C/C(=C(C#N)C#N)N(C)C	i	i	15.9	i	i	i
O=C(Cn1cnc2ccc(Br)cc2c1=O)c1cccs1	i	i	27.6	i	i	i
CCOC(=O)c1sc(NC(=O)CSc2n[nH]c(-c3ccccc3)n2)c(C#N)c1C	i	i	76.6*	i	i	i
